As a reminder, the pKd is the negative decadic logarithm of the Kd, by convention in mol/L.

The source of these data is paper PMC4409664 (Cell, 2015).

What all share (type): binding
The target in assay [1] is T1, STRA6 (Homo sapiens, UniProt Q9BX79).
T1 sequence (Q9BX79 1-667): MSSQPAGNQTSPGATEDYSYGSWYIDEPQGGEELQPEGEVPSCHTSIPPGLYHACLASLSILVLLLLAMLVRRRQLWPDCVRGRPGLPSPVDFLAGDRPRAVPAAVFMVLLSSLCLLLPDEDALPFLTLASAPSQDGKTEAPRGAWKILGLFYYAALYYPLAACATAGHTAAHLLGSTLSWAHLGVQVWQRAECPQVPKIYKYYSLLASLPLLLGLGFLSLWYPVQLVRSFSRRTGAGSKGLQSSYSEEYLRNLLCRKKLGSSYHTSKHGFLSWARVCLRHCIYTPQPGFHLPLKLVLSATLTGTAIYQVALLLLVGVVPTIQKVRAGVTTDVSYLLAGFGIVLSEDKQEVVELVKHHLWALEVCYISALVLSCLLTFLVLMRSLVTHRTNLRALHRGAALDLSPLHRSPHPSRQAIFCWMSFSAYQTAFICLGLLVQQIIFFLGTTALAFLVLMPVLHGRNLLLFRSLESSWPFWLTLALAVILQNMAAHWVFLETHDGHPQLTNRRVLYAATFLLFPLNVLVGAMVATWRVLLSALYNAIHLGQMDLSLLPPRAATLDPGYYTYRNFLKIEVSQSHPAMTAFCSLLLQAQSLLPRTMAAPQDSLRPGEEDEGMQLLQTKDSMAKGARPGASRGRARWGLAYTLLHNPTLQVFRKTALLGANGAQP
Nature of the assay: STRA6-RBP equilibrium and kinetic analysis by ELISA on STRA6+ HEK293T cells. As to conditions: read-out: Kd for STRA6, apo RBP^HA, 90 min at 37°C. Put shortly: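 Cells transfected with STRA6myc or vector were grown on poly-D-lysine. They were incubated 90 min at 37°C with medium containing 0–80 µg/mL apo RBP-HA and 0.5% BSA, washed in ice-cold HBSS, and bound RBP was eluted with 25 mM glycine HBSS pH 3. RBP was quantified by ELISA, with control-cell binding subtracted. Kd came from isotherms and reciprocal plots. TTR affinity was measured by SPR, running a TTR series over captured apo His-RBP.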

Assay [2] relates to human TTR. Nature of the assay: RBP-TTR coimmunoprecipitation from HeLa conditioned media. As to conditions: HeLa cotransfected, HA immunoprecipitates. Put shortly: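 HeLa cells cotransfected with myc-tagged TTR plus wild-type or mutant N-terminal HA-tagged human RBP plasmids. Secreted RBP complexes pulled from conditioned media with anti-HA agarose beads and washed in PBS. Western blot of immunoprecipitates probed first for TTR, then for HA.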

Assay [3] can be described thus: In vitro retinol titration by fluorescence enhancement. The note with it: read-out: Kd for retinol; apo-RBP^HA, PBS, fluorescence ex 330 nm, em 460 nm. The gist of the method:
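Apo RBP-HA was immunopurified from serum-free HeLa conditioned medium, eluted with HA peptide, dialyzed into PBS and checked for homogeneity by gel. Equal amounts of protein (380 nM) were loaded with fresh all-trans retinol (0 to 5 µM) for 1 hr in PBS. Retinol fluorescence enhancement (ex 330, em 460 nm) was read on a microplate reader. Parallel runs used PBS with 0.1% phosphatidylcholine vesicles.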

pKd: −log10 of the molar value.

For the substance serum retinol binding protein [WT], the values for the pKd in assay [1] and in assay [3] were 7.23 and about 7.10, respectively. For the same substance, the “interaction with human TTR in coimmunoprecipitation” value in assay [2] is “interacted strongly”.
